Assay results: ChEMBL document CHEMBL2046349, “Synthesis of pacidamycin analogues via an Ugi-multicomponent reaction” (Bioorg Med Chem Lett, 2012)
In brackets after ≈: the same amount, converted by molar mass.

What was measured:
[1] = target: T1, Phospho-N-acetylmuramoyl-pentapeptide-transferase (Staphylococcus aureus, UniProt P0C1R8); assay: Inhibition of Staphylococcus aureus MraY using UDP-MurNAc-dansylpentapeptide substrate assessed as formation of dansylated lipid I incubated for 3 to 4 hrs by fluorometric assay
T1 sequence (P0C1R8 whole entry): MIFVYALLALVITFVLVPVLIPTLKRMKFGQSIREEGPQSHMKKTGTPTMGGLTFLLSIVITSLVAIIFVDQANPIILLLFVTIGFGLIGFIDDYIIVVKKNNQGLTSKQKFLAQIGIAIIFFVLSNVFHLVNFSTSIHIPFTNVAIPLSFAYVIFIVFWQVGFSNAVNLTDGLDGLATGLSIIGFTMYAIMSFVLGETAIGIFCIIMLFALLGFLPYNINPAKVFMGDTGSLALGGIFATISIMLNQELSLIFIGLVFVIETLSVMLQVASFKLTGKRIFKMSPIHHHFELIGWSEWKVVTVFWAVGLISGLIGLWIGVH
How it was run: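 Purified S. aureus MraY with UDP-MurNAc-dansylpentapeptide as substrate. Dansylated lipid I formation followed as fluorescence enhancement at ex 355 nm / em 535 nm. IC50 reported.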

[2] = tested on: Pseudomonas aeruginosa; assay: Antimicrobial activity against Pseudomonas aeruginosa PAO1 incubated at 35 degC for 20 hrs by microdilution broth method; type: functional; details: PAO1, 20 h
How it was run: (§1)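 Broth microdilution per NCCLS in cation-adjusted Mueller-Hinton broth. Each compound serially diluted two-fold, and each […] inoculated at 5×10^4 CFU per 0.1 mL well. Plates incubated 35 °C for 20 h, then MIC scored.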

[3] = tested on: Pseudomonas aeruginosa; assay: Antimicrobial activity against Pseudomonas aeruginosa ATCC 25619 incubated at 35 degC for 20 hrs by microdilution broth method; type: functional; details: ATCC 25619, 20 h; how it was run: as §1
[4] = tested on: Pseudomonas aeruginosa; assay: Antimicrobial activity against Pseudomonas aeruginosa SR 27156 incubated at 35 degC for 20 hrs by microdilution broth method; type: functional; details: SR 27156, 20 h; how it was run: as §1
[5] = tested on: Pseudomonas aeruginosa; assay: Antimicrobial activity against Pseudomonas aeruginosa YYI65 (deltamexB) incubated at 35 degC for 20 hrs by microdilution broth method; type: functional; details: YYI65, 20 h; how it was run: as §1

Structure (SMILES) | IC50 [1] [nM] | MIC [2] [µg/mL] | MIC [3] [µg/mL] | MIC [4] [µg/mL] | MIC [5] [µg/mL]
C[C@H](N)C(=O)N(C)[C@@H](C)[C@@H](NC(=O)[C@H](C)NC(=O)N[C@@H](Cc1c[nH]c2ccccc12)C(=O)O)C(=O)N/C=C1\O[C@@H](n2ccc(=O)[nH]c2=O)[C@H](O)[C@@H]1O | 4000 | > 32 | > 32 | > 32 | > 32
C[C@H](NC(=O)N[C@@H](Cc1c[nH]c2ccccc12)C(=O)O)C(=O)N[C@H](C(=O)N/C=C1\O[C@@H](n2ccc(=O)[nH]c2=O)[C@H](O)[C@@H]1O)[C@H](C)N(C)C(=O)[C@H](Cc1ccc(O)cc1)NC(=O)CN | 4000 | > 32 | > 32 | > 32 | > 32
C[C@H](N)C(=O)N(C)[C@@H](C)[C@H](NC(=O)[C@H](C)NC(=O)N[C@@H](Cc1c[nH]c2ccccc12)C(=O)O)C(=O)N/C=C1/C[C@@H](O)[C@H](n2ccc(=O)[nH]c2=O)O1 [PACIDAMYCIN D] | 22 | 64 (≈ 89.9 µM) | 16 (≈ 22.5 µM) | 16 (≈ 22.5 µM) | 16 (≈ 22.5 µM)
C[C@H](NC(=O)N[C@@H](Cc1c[nH]c2ccccc12)C(=O)O)C(=O)N[C@H](C(=O)N/C=C1\O[C@@H](n2ccc(=O)[nH]c2=O)[C@H](O)[C@@H]1O)[C@H](C)N(C)C(=O)[C@H](Cc1cccc(O)c1)NC(=O)CN | 22 | > 32 | 32 (≈ 36.5 µM) | 16 (≈ 18.2 µM) | 16 (≈ 18.2 µM)
C[C@H](NC(=O)N[C@@H](Cc1c[nH]c2ccccc12)C(=O)O)C(=O)N[C@@H](C(=O)N/C=C1\O[C@@H](n2ccc(=O)[nH]c2=O)[C@H](O)[C@@H]1O)[C@H](C)N(C)C(=O)[C@H](Cc1cccc(O)c1)NC(=O)CN | 650 | > 32 | > 32 | > 32 | > 32

Second part, the molecule after the results:

IC50 [1] [nM] | MIC [2] [µg/mL] | MIC [3] [µg/mL] | MIC [4] [µg/mL] | MIC [5] [µg/mL] | Structure (SMILES)
65 | > 32 | > 32 | > 32 | > 32 | C[C@H](NC(=O)N[C@@H](Cc1c[nH]c2ccccc12)C(=O)O)C(=O)N[C@H](C(=O)N/C=C1\O[C@@H](n2ccc(=O)[nH]c2=O)[C@H](O)[C@@H]1O)[C@H](C)N(C)C(=O)CN
42 | 32 (≈ 44 µM) | 16 (≈ 22 µM) | 16 (≈ 22 µM) | 8 (≈ 11 µM) | C[C@H](N)C(=O)N(C)[C@@H](C)[C@H](NC(=O)[C@H](C)NC(=O)N[C@@H](Cc1c[nH]c2ccccc12)C(=O)O)C(=O)N/C=C1\O[C@@H](n2ccc(=O)[nH]c2=O)[C@H](O)[C@@H]1O
8900 | > 32 | > 32 | > 32 | > 32 | C[C@H](NC(=O)N[C@@H](Cc1c[nH]c2ccccc12)C(=O)O)C(=O)N[C@@H](C(=O)N/C=C1\O[C@@H](n2ccc(=O)[nH]c2=O)[C@H](O)[C@@H]1O)[C@H](C)N(C)C(=O)[C@@H](Cc1cccc(O)c1)NC(=O)CN
